These results are taken from PMC6682128 (ACS Omega, 2019).

A short description of the data set: Cytotoxicity assay. As to conditions: human. The format is cell-based. A digest of the protocol: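 Replicon cells (Huh5-2, Huh7.5-3a or Huh7.5-4a) were seeded at 10^4 per well and grown 24 h in complete DMEM. They were then exposed for three days to serial dilutions of test compound or DMSO solvent. Lysates were assayed for ATP by chemiluminescence, normalised to Bradford total protein. CC50 was obtained by nonlinear regression against log concentration.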
As to `CC(C)COC(=O)N[C@H](C(=O)N1CCC[C@H]1C(=O)Nc1cccc(C#CC#Cc2cccc(NC(=O)[C@@H]3CCCN3C(=O)[C@@H](NC(=O)OCC(C)C)C(C)C)c2)c1)C(C)C` [2d, Diisobutyl((2S,2′S)-((2S,2′S)-(((buta-1,3-diyne-1,4-diylbis(3,1-phenylene))bis(azanediyl))bis(carbonyl))bis(pyrrolidine-2,1-diyl))bis(3-methyl-1-oxobutane-1,2-diyl))dicarbamate], the CC50 (commonly the concentration that lowers cell viability or growth by half) at 3 days is greater than 20 µM. For the molecule `CCOC(=O)N[C@H](C(=O)N1CCC[C@H]1C(=O)Nc1ccc(C#CC#Cc2ccc(NC(=O)[C@@H]3CCCN3C(=O)[C@@H](NC(=O)OCC)C(C)CC)cc2)cc1)C(C)CC` (stereo partly drawn) [1h, Diethyl((2S,2′S)-((2S,2′S)-(((buta-1,3-diyne-1,4-diylbis(4,1-phenylene))bis(azanediyl))bis(carbonyl))bis(pyrrolidine-2,1-diyl))bis(3-methyl-1-oxopentane-1,2-diyl))dicarbamate], the CC50 at 3 days was greater than 10 µM. The molecule `CC(C)COC(=O)N[C@H](C(=O)N1CCC[C@H]1C(=O)Nc1ccc(C#CC#Cc2ccc(NC(=O)[C@@H]3CCCN3C(=O)[C@@H](NC(=O)OCC(C)C)C(C)C)cc2)cc1)C(C)C` [1d, Diisobutyl((2S,2′S)-((2S,2′S)-(((buta-1,3-diyne-1,4-diylbis(4,1-phenylene))bis(azanediyl))bis(carbonyl))bis(pyrrolidine-2,1-diyl))bis(3-methyl-1-oxobutane-1,2-diyl))dicarbamate] displayed a half-maximal cytotoxic concentration (CC50) at 3 days greater than 10 µM. The same measure for `CCOC(=O)N[C@H](C(=O)N1CCC[C@@H]1C(=O)Nc1ccc(C#CC#Cc2ccc(NC(=O)[C@H]3CCCN3C(=O)[C@@H](NC(=O)OCC)C(C)C)cc2)cc1)C(C)C` [1j, Diethyl((2S,2′S)-((2R,2′R)-(((buta-1,3-diyne-1,4-diylbis(4,1-phenylene))bis(azanediyl))bis(carbonyl))bis(pyrrolidine-2,1-diyl))bis(3-methyl-1-oxobutane-1,2-diyl))dicarbamate]: greater than 10 µM; for `CCC(C)[C@H](NC(=O)OCc1ccccc1)C(=O)N1CCC[C@H]1C(=O)Nc1ccc(C#CC#Cc2ccc(NC(=O)[C@@H]3CCCN3C(=O)[C@@H](NC(=O)OCc3ccccc3)C(C)CC)cc2)cc1` (stereo partly drawn) [1p, Dibenzyl((2S,2′S)-((2S,2′S)-(((buta-1,3-diyne-1,4-diylbis(4,1-phenylene))bis(azanediyl))bis(carbonyl))bis(pyrrolidine-2,1-diyl))bis(3-methyl-1-oxopentane-1,2-diyl))dicarbamate]: greater than 10 µM; for `CCCCOC(=O)N[C@@H](CC(C)C)C(=O)N1CCC[C@H]1C(=O)Nc1cccc(C#CC#Cc2cccc(NC(=O)[C@@H]3CCCN3C(=O)[C@H](CC(C)C)NC(=O)OCCCC)c2)c1` [2g, Dibutyl((2S,2′S)-((2S,2′S)-(((buta-1,3-diyne-1,4-diylbis(3,1-phenylene))bis(azanediyl))bis(carbonyl))bis(pyrrolidine-2,1-diyl))bis(4-methyl-1-oxopentane-1,2-diyl))dicarbamate]: greater than 10 µM. `CCOC(=O)N[C@H](CC(C)C)C(=O)N1CCC[C@@H]1C(=O)Nc1ccc(C#CC#Cc2ccc(NC(=O)[C@H]3CCCN3C(=O)[C@@H](CC(C)C)NC(=O)OCC)cc2)cc1` [1m, Diethyl((2R,2′R)-((2R,2′R)-(((buta-1,3-diyne-1,4-diylbis(4,1-phenylene))bis(azanediyl))bis(carbonyl))bis(pyrrolidine-2,1-diyl))bis(4-methyl-1-oxopentane-1,2-diyl))dicarbamate] gave a CC50 at 3 days greater than 10 µM. For `CCOC(=O)N[C@H](C(=O)N1CCC[C@@H]1C(=O)Nc1cccc(C#CC#Cc2cccc(NC(=O)[C@H]3CCCN3C(=O)[C@@H](NC(=O)OCC)C(C)C)c2)c1)C(C)C` [2j, Diethyl((2S,2′S)-((2R,2′R)-(((buta-1,3-diyne-1,4-diylbis(3,1-phenylene))bis(azanediyl))bis(carbonyl))bis(pyrrolidine-2,1-diyl))bis(3-methyl-1-oxobutane-1,2-diyl))dicarbamate], the CC50 at 3 days was greater than 10 µM.

In turn, `CCCCOC(=O)N[C@H](C(=O)N1CCC[C@H]1C(=O)Nc1ccc(C#CC#Cc2ccc(NC(=O)[C@@H]3CCCN3C(=O)[C@@H](NC(=O)OCCCC)C(C)C)cc2)cc1)C(C)C` [1c, Dibutyl((2S,2′S)-((2S,2′S)-(((buta-1,3-diyne-1,4-diylbis(4,1-phenylene))bis(azanediyl))bis(carbonyl))bis(pyrrolidine-2,1-diyl))bis(3-methyl-1-oxobutane-1,2-diyl))dicarbamate] yielded a CC50 at 3 days greater than 20 µM. Molecule `CCOC(=O)N[C@@H](CC(C)C)C(=O)N1CCC[C@@H]1C(=O)Nc1cccc(C#CC#Cc2cccc(NC(=O)[C@H]3CCCN3C(=O)[C@H](CC(C)C)NC(=O)OCC)c2)c1` [2l, Diethyl((2S,2′S)-((2R,2′R)-(((buta-1,3-diyne-1,4-diylbis(3,1-phenylene))bis(azanediyl))bis(carbonyl))bis(pyrrolidine-2,1-diyl))bis(4-methyl-1-oxopentane-1,2-diyl))dicarbamate] came in with a CC50 at 3 days greater than 10 µM.

In turn, `CCOC(=O)N[C@H](C(=O)N1CCC[C@H]1C(=O)Nc1cccc(C#CC#Cc2cccc(NC(=O)[C@@H]3CCCN3C(=O)[C@@H](NC(=O)OCC)C(C)C)c2)c1)C(C)C` [2b, Diethyl((2S,2′S)-((2S,2′S)-(((buta-1,3-diyne-1,4-diylbis(3,1-phenylene))bis(azanediyl))bis(carbonyl))bis(pyrrolidine-2,1-diyl))bis(3-methyl-1-oxobutane-1,2-diyl))dicarbamate] registered a CC50 at 3 days greater than 200 µM. The molecule `CCOC(=O)N[C@H](C(=O)N1CCC[C@H]1C(=O)Nc1cccc(C#CC#Cc2cccc(NC(=O)[C@@H]3CCCN3C(=O)[C@@H](NC(=O)OCC)[C@@H](C)CC)c2)c1)[C@H](C)CC` [2h, Ethyl((2S,3S)-1-((S)-2-((3-((3-((S)-1-((ethoxycarbonyl)-L-alloisoleucyl)pyrrolidine-2-carboxamido)phenyl)buta-1,3-diyn-1-yl)phenyl)carbamoyl)pyrrolidin-1-yl)-3-methyl-1-oxopentan-2-yl)carbamate] returned a CC50 at 3 days greater than 200 µM. `COC(=O)N[C@@H](CC(C)C)C(=O)N1CCC[C@H]1C(=O)Nc1cccc(C#CC#Cc2cccc(NC(=O)[C@@H]3CCCN3C(=O)[C@H](CC(C)C)NC(=O)OC)c2)c1` [2o, Dimethyl((2S,2′S)-((2S,2′S)-(((buta-1,3-diyne-1,4-diylbis(3,1-phenylene))bis(azanediyl))bis(carbonyl))bis(pyrrolidine-2,1-diyl))bis(4-methyl-1-oxopentane-1,2-diyl))dicarbamate]: the CC50 at 3 days is greater than 20 µM. For `CCCCOC(=O)N[C@H](C(=O)N1CCC[C@H]1C(=O)Nc1cccc(C#CC#Cc2cccc(NC(=O)[C@@H]3CCCN3C(=O)[C@@H](NC(=O)OCCCC)C(C)C)c2)c1)C(C)C` [2c, Dibutyl((2S,2′S)-((2S,2′S)-(((buta-1,3-diyne-1,4-diylbis(3,1-phenylene))bis(azanediyl))bis(carbonyl))bis(pyrrolidine-2,1-diyl))bis(3-methyl-1-oxobutane-1,2-diyl))dicarbamate], the CC50 at 3 days was greater than 10 µM. The same measure for `CCOC(=O)N[C@H](CC(C)C)C(=O)N1CCC[C@@H]1C(=O)Nc1cccc(C#CC#Cc2cccc(NC(=O)[C@H]3CCCN3C(=O)[C@@H](CC(C)C)NC(=O)OCC)c2)c1` [2m, Diethyl((2R,2′R)-((2R,2′R)-(((buta-1,3-diyne-1,4-diylbis(3,1-phenylene))bis(azanediyl))bis(carbonyl))bis(pyrrolidine-2,1-diyl))bis(4-methyl-1-oxopentane-1,2-diyl))dicarbamate]: greater than 10 µM; for `COC(=O)N[C@H](C(=O)N1CCC[C@H]1C(=O)Nc1ccc(C#CC#Cc2ccc(NC(=O)[C@@H]3CCCN3C(=O)[C@@H](NC(=O)OC)C(C)C)cc2)cc1)C(C)C` [1a, Dimethyl((2S,2′S)-((2S,2′S)-(((buta-1,3-diyne-1,4-diylbis(4,1-phenylene))bis(azanediyl))bis(carbonyl))bis(pyrrolidine-2,1-diyl))bis(3-methyl-1-oxobutane-1,2-diyl))dicarbamate]: 11 µM.

For `CCOC(=O)N[C@@H](C(=O)N1CCC[C@H]1C(=O)Nc1ccc(C#CC#Cc2ccc(NC(=O)[C@@H]3CCCN3C(=O)[C@H](NC(=O)OCC)C(C)C)cc2)cc1)C(C)C` [1n, Diethyl((2R,2′R)-((2S,2′S)-(((buta-1,3-diyne-1,4-diylbis(4,1-phenylene))bis(azanediyl))bis(carbonyl))bis(pyrrolidine-2,1-diyl))bis(3-methyl-1-oxobutane-1,2-diyl))dicarbamate], the CC50 at 3 days amounted to 70.6 µM. Regarding `CCCCOC(=O)N[C@H](C(=O)N1CCC[C@H]1C(=O)Nc1cccc(C#CC#Cc2cccc(NC(=O)[C@@H]3CCCN3C(=O)[C@@H](NC(=O)OCCCC)[C@@H](C)CC)c2)c1)[C@H](C)CC` [2i, Butyl((2S,3S)-1-((S)-2-((3-((3-((S)-1-((butoxycarbonyl)-L-alloisoleucyl)pyrrolidine-2-carboxamido)phenyl)buta-1,3-diyn-1-yl)phenyl)carbamoyl)pyrrolidin-1-yl)-3-methyl-1-oxopentan-2-yl)carbamate], the CC50 at 3 days was greater than 10 µM. `CCOC(=O)N[C@@H](CC(C)C)C(=O)N1CCC[C@H]1C(=O)Nc1ccc(C#CC#Cc2ccc(NC(=O)[C@@H]3CCCN3C(=O)[C@H](CC(C)C)NC(=O)OCC)cc2)cc1` [1f, Diethyl((2S,2′S)-((2S,2′S)-(((buta-1,3-diyne-1,4-diylbis(4,1-phenylene))bis(azanediyl))bis(carbonyl))bis(pyrrolidine-2,1-diyl))bis(4-methyl-1-oxopentane-1,2-diyl))dicarbamate] returned a CC50 at 3 days greater than 10 µM. Molecule `CCCCOC(=O)N[C@H](C(=O)N1CCC[C@H]1C(=O)Nc1ccc(C#CC#Cc2ccc(NC(=O)[C@@H]3CCCN3C(=O)[C@@H](NC(=O)OCCCC)C(C)CC)cc2)cc1)C(C)CC` (stereo partly drawn) [1i, Dibutyl((2S,2′S)-((2S,2′S)-(((buta-1,3-diyne-1,4-diylbis(4,1-phenylene))bis(azanediyl))bis(carbonyl))bis(pyrrolidine-2,1-diyl))bis(3-methyl-1-oxopentane-1,2-diyl))dicarbamate] registered a CC50 at 3 days greater than 10 µM.
